Key:
[1] = tested on: Mus musculus; assay: Effective dose required for antagonist activity against 3-mercaptopropionic-acid-induced seizures in mice when administered intraperitoneally; Range is 50-100; assay type: functional; settings: ip
Method in brief: (§1)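 CD-1 male mice (18–26 g), groups of 5 or 10, housed individually, dosed ip in distilled H2O or H2O/Tween 80. Convulsant given 30 min later. Strychnine sulfate 2.7 mg/kg ip: protection = no tonic extension >15 min. MES 50 mA, 0.2 s, corneal: no tonic hind-limb extension. PTZ 60 mg/kg iv: no clonic seizures for 2 min. MPA 100 mg/kg iv: no seizures for 5 min. ED50 by quantal analysis from ≥4 doses, ≥10 mice each.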

[2] = tested on: Mus musculus; assay: Effective dose required for antagonist activity against strychnine induced seizures in mice when administered intraperitoneally; assay type: functional; settings: ip; method in brief: as §1
[3] = Dose encompassing the 50% lethal effect was recorded when administered intraperitoneally in mice; assay type: ADME, organism-based; settings: mouse, in vivo, ip
Method in brief: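 Deaths were recorded over the 7 days after dosing. The estimated LD50 was taken as the dose range spanning 50% lethality.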

[4] = tested on: Mus musculus; assay: Effective dose required for antagonist activity against pentylenetetrazole-induced seizures in mice when administered intraperitoneally; Range is 25-50; assay type: functional; settings: ip; method in brief: as §1
[5] = tested on: Mus musculus; assay: Effective dose required for antagonist activity against maximal electroshock induced seizures in mice when administered intraperitoneally; assay type: functional; settings: ip; method in brief: as §1
[6] = tested on: Mus musculus; assay: Effective dose required for antagonist activity against pentylenetetrazole-induced seizures in mice when administered intraperitoneally; assay type: functional; settings: ip; method in brief: as §1
[7] = tested on: Mus musculus; assay: Effective dose required for antagonist activity against strychnine induced seizures in mice when administered intraperitoneally; Range is 32-50; assay type: functional; settings: ip; method in brief: as §1
[8] = tested on: Mus musculus; assay: Effective dose required for antagonist activity against 3-mercaptopropionic-acid induced seizures in mice when administered intraperitoneally; assay type: functional; settings: ip; method in brief: as §1

Row | SMILES | ED50 [1] | ED50 [2] | LD50 [3] | ED50 [4] | ED50 [5] | ED50 [6] | ED50 [7] | ED50 [8]
1 | CCn1c(SC)nnc1-c1ccc(Cl)cc1 | 100 mg/kg | 26.7 mg/kg | > 800 mg/kg | 50 mg/kg | > 50 mg/kg |  |  | 
2 | Cn1c(-c2cccs2)nnc1[S+](C)[O-] (stereo not given) |  |  | > 800 mg/kg |  | > 200 mg/kg | > 200 mg/kg | 50 mg/kg | > 200 mg/kg

Reference: ChEMBL document CHEMBL1127484, “5-Aryl-3-(alkylthio)-4H-1,2,4-triazoles as selective antagonists of strychnine-induced convulsions and potential antispastic agents” (J Med Chem, 1994)
